Data on one molecule can be found in ChEMBL document CHEMBL1134785, “Synthesis and biological evaluation of prostaglandin-F alkylphosphinic acid derivatives as bone anabolic agents for the treatment of osteoporosis” (J Med Chem, 2001).

The subject of data set [1] is Rattus norvegicus. The experiment in a line: Derived trabecular no […]measured using micro Computed Tomography(CT) after a dose of 3000 ug/kg in Vertebral Bone. The format is functional, Trabecula. Put shortly:
(§1)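 Micro-CT of the fifth lumbar vertebra, measuring cancellous bone volume and architecture. Rats were 6 months old, OVX 60 days before treatment, then dosed daily for 60 days. Test-agent doses were 10–3000 µg/kg, given as a once-daily subcutaneous injection; 6 mg/kg/day was given to the positive-control group. Groups were compared with vehicle by ANOVA plus LSD test.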

The test system of data set [2] is Rattus norvegicus. The experiment in a line: Trabecular no (mm)measured Histomorphometrically after a dose of 300 ug/kg in proximal tibial metaphysis. The format is functional, Trabecula. Put shortly: (§2)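 Six-month-old rats were ovariectomized, and 60 days later daily subcutaneous dosing began for 60 days, with vehicle of acetate-buffered saline, methylcellulose and polysorbate. Xylenol orange (90 mg/kg) labelled bone pre-treatment and calcein (10 mg/kg) 14 and 4 days pre-sacrifice. Histomorphometry covered the proximal tibial metaphysis 1-4 mm distal to the growth plate-metaphyseal junction. Groups were 6-8 rats, compared by ANOVA/LSD vs vehicle.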

Data set [3] relates to Rattus norvegicus. Description: Endosteal eroded surface(%) measured Histomorphometrically after a dose of 30 ug/kg in tibial diaphysis. Type of data set: functional. In a few lines: (§3)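 Tibial histomorphometry in 6-month-old rats, OVX 60 days before treatment, then daily injection for 60 days. Vehicle was acetate-buffered saline with methylcellulose and polyoxyethylenesorbitan monooleate. Rats received xylenol orange 90 mg/kg before treatment and calcein 10 mg/kg at 14 and 4 days pre-sacrifice. Rats were killed by cardiac puncture under ketamine/xylazine. Groups were compared with vehicle by ANOVA plus LSD test.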

Data set [4] deals with Rattus norvegicus. The experiment in a line: Tissue area (mm) measured Histomorphometrically after a dose of 300 ug/kg in tibial diaphysis. Type of data set: functional. Put shortly:
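Rats on natural chow (1.46% Ca) were bilaterally ovariectomized at 6 months and left untreated for 60 days. They then received once-daily subcutaneous doses for 60 days, with vehicle of acetate-buffered saline, methylcellulose and polysorbate. Xylenol orange (90 mg/kg) was given before treatment and calcein (10 mg/kg) 14 and 4 days before sacrifice. Tibiae were analysed by fluorescent histomorphometry, 6-8 rats/group, ANOVA/LSD vs vehicle.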

Data set [5] deals with Rattus norvegicus. The experiment in a line: Bone Volume /Tissue Volume (%)measured using micro Computed Tomography(CT) after a dose of 100 ug/kg in Vertebral Bone. Particulars: at 100 µg/kg. The format is functional.
The target of data set [6] is T1, Prostaglandin D2 receptor (Homo sapiens, UniProt Q13258).
T1 sequence (Q13258 whole entry): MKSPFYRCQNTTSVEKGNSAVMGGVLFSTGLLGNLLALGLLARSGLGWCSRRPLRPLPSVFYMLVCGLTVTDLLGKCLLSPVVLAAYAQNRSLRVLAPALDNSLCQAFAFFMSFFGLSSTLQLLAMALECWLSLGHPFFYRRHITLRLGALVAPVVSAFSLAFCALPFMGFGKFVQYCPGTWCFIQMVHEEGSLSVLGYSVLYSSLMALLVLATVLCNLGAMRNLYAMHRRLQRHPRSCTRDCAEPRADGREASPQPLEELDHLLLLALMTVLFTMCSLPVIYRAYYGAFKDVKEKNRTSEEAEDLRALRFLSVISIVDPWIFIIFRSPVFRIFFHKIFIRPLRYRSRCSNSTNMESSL
Description: In vitro binding at DP human prostaglandin receptor using [3H]- PGD-2 as radioligand. Put shortly:
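hDP stably expressed in HEK-293 cells, collected 4-5 days after seeding. Membranes made by lysis and 100000g spin, then taken up at 1 mg protein/mL in TME buffer at pH 7.4. Competition binding used 5 nM [3H]PGD2, read by filtration and scintillation counting.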

Data set [7] deals with Rattus norvegicus. Description: Directly measured thickness(um) using micro Computed Tomography(CT) after a dose of 10 ug/kg in Vertebral Bone. The format is functional. In a few lines:
as §1

Data set [8] in a line: Dissociation constant was determined. Type of data set: physicochemical.
For data set [9], the system named is Rattus norvegicus. The experiment in a line: Bone Volume /Tissue Volume (%)measured using micro Computed Tomography(CT) after a dose of 30 ug/kg in Vertebral Bone. The format is functional. Conditions: at 30 µg/kg.
The test system of data set [10] is Rattus norvegicus. Description: connectivity density (mm-3) using micro Computed Tomography(CT) after a does of 300 ug/kg in Vertebral Bone. The format is functional. In a few lines:
(§4)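 Rats were ovariectomized at 6 months of age and, after 60 days, dosed subcutaneously once daily for 60 days, with vehicle of acetate-buffered saline, methylcellulose and polysorbate. At necropsy the fifth lumbar vertebra was scanned by micro-CT to obtain cancellous architecture. Groups were 6-8 rats; results were compared to vehicle by ANOVA with least significant difference test.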

The subject of data set [11] is Rattus norvegicus. Description: Bone Volume /Tissue Volume (%)measured Histomorphometrically after a dose of 300 ug/kg in proximal tibial metaphysis. The format is functional. Conditions: at 300 µg/kg.
The test system of data set [12] is Rattus norvegicus. Description: connectivity density (mm-3) using micro Computed Tomography(CT) after a does of 30 ug/kg in Vertebral Bone. The format is functional. Put shortly: as §4
For data set [13], the system named is Rattus norvegicus. The experiment in a line: Derived trabecular thickness (um) measured using micro Computed Tomography(CT) after a dose of 300 ug/kg in Vertebral Bone. Type of data set: functional, Trabecula. In a few lines: as §1
Data set [14] has as its system Rattus norvegicus. The experiment in a line: Endosteal mineralizing surface Histomorphometrically after a dose of 3000 ug/kg in tibial diaphysis. The format is functional. Put shortly:
(§5)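 Six-month-old rats, bilaterally ovariectomized, 6-8 per group, on natural chow. After 60 days they received once-daily subcutaneous dosing for 60 days at 0.01–3.0 mg/kg. Vehicle was acetate-buffered saline with methylcellulose and polyoxyethylenesorbitan monooleate. Labels were xylenol orange 90 mg/kg before treatment and calcein 10 mg/kg 14 and 4 days before sacrifice. Tibial histomorphometry was read under fluorescent light, with ANOVA/LSD versus vehicle.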

For data set [15], the system named is Rattus norvegicus. Description: Derived trabecular thickness (um) measured using micro Computed Tomography(CT) after a dose of 1000 ug/kg in Vertebral Bone. The format is functional, Trabecula. In a few lines:
as §1

Data set [16] concerns Rattus norvegicus. Description: Endosteal eroded surface(%) measured Histomorphometrically after a dose of 300 ug/kg in tibial diaphysis. The format is functional. Put shortly: as §3
For data set [17], the system named is Rattus norvegicus. The experiment in a line: Bone Volume /Tissue Volume (%)measured using micro Computed Tomography(CT) after a dose of 3000 ug/kg in Vertebral Bone. The format is functional. Particulars: at 3000 µg/kg.
Data set [18] relates to Rattus norvegicus. Description: Endosteal mineralizing surface Histomorphometrically after a dose of 300 ug/kg in tibial diaphysis. The format is functional. In a few lines:
as §5

The test system of data set [19] is Rattus norvegicus. The experiment in a line: Bone Volume /Tissue Volume (%)measured using micro Computed Tomography(CT) after a dose of 300 ug/kg in Vertebral Bone. The format is functional. Particulars: at 300 µg/kg.
Data set [20] concerns Rattus norvegicus. The experiment in a line: connectivity density (mm-3) using micro Computed Tomography(CT) after a does of 10 ug/kg in Vertebral Bone. The format is functional. Put shortly:
as §4

The target of data set [21] is Prostaglandin E2 receptor EP4 subtype (Homo sapiens, UniProt P35408). Description: In vitro binding at EP4 human prostaglandin receptor using [3H]PGE-2 as radioligand. Put shortly:
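Receptors stably expressed in CHO cells, collected 4-5 days after seeding. Membranes made by lysis (Tris, EDTA, protease inhibitors) and 100000g pellet, then resuspended at 1 mg protein/mL in TME. Radioligands at 5 nM: [3H]PGE2 for EP2/EP3/EP4, [3H]Iloprost for IP, [3H]SQ-29548 for TP. Competition binding with filtration and counting.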

The subject of data set [22] is Rattus norvegicus. The experiment in a line: Trabecular no (mm)measured Histomorphometrically after a dose of 30 ug/kg in proximal tibial metaphysis. Type of data set: functional, Trabecula. Put shortly: as §2
In data set [23] the test system is Rattus norvegicus. Description: Derived trabecular thickness (um) measured using micro Computed Tomography(CT) after a dose of 3000 ug/kg in Vertebral Bone. Type of data set: functional, Trabecula. Put shortly: as §1

Prostaglandin E2 receptor EP4 subtype, sequence (P35408 whole entry): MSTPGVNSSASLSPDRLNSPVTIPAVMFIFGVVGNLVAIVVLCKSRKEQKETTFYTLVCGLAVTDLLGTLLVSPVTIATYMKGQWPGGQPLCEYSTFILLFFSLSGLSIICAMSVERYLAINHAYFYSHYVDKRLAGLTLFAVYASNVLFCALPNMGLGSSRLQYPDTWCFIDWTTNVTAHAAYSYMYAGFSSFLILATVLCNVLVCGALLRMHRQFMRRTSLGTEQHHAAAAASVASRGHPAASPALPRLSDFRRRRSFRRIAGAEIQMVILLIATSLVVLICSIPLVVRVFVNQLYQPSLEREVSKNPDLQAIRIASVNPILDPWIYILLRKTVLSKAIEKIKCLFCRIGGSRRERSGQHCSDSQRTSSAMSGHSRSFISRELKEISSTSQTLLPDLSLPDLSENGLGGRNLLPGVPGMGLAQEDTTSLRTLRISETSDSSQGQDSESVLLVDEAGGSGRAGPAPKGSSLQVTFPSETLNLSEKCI

In data set [1], `CP(=O)(O)CCC/C=C\C[C@@H]1[C@@H](/C=C/[C@@H](O)COc2ccccc2)[C@H](O)C[C@@H]1O` gave a Derived trabecular number of 4.71 mm-1. Moreover, the Trabecular no. in data set [2] is 1.27 1/mm; in data set [22] it was 0.87 1/mm. Further, the Endosteal eroded surface in [3] is listed as 2.01%; in [16] it was 1.32%. Also, the Tissue area in data set [4] stood at 5.01 mm. For the same molecule, the Activity in data set [5] is 38.04%; in data set [9], 34.58%; in data set [11], 5.72%; in data set [17], 39.48%; in data set [19], 38.61%. Besides, the IC50 in [6] and in data set [21] was more than 10 µM each time. The molecule further showed a Directly measured thickness in data set [7] of 118 µm. Besides, the pKa (usually the pH at which an ionisable group is half protonated) in data set [8] came out at 3.1. Further, the results for the Connectivity density in [10], in data set [12] and in data set [20] were 66.71 mm**-3, 59.2 mm**-3 and 60.28 mm**-3, respectively. Also, the Derived trabecular thickness is 79.5 µm in [13], 80.6 µm in [15] and 83.8 µm in data set [23]. For the same molecule, the Endosteal mineralizing surface in [14] came out at 29.4%; in [18], 29.02%.
